Screening results from PubChem.
Only some compounds are listed: those with a hit (about 6.4% of all), similar ones and a draw of the others.
H69AR growth 86K: proliferation blockers of H69AR lung cancer cells, primary screen, cell-based, human, 86K library; H69AR lung tumor viability, ATP luminescence, 72 h; hits give low values; viability, % at 10 µM; AID 598, 2007; 85,000 tested, 6% active;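 active means viability at or below 40%; inactive means viability above 40%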;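 further: multidrug resistant small cell line overexpressing MRP-1 efflux transporter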
HUVEC prolif 384: inhibitors of HUVEC proliferation, primary screen, cell-based, 384-well | CellTiter-Glo luminescence, 72 h; hits give low values | viability, % at 10 µM (by protocol) | 86,000 tested, 1.1% active;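 active means viability at or below 30%; inactive means viability above 30%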
Ecoli tolC: growth inhibitors of E. coli tolC mutant, primary screen, strain BW25113 ΔtolC::kan, 384-well | OD615 | growth inhibition, % at 10 µM (by protocol) | 65,000 tested, 2.2% active;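 active means growth inhibition at or above a cutoff equal to the mean over every tested compound plus 3 SD, cut at about 60% in these data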;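 further: growth measured after 20 h incubation at 37 °C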
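Test system: tolC-deleted E. coli BW25113 | Medium: LB with kanamycin 50 µg/mL | Compound dosing: Single concentration, 10 µM final per compound | Schedule: 37 °C, 20 h exposure | Measured by: OD at 615 nm | Evaluation: Percent growth inhibition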
E coli WT exp: growth inhibitors of wild-type E. coli, primary screen, strain BW25113, expanded library, OD600. OD600 absorbance. 98,000 tested, 0.15% active. growth inhibition, % at 100 µM;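 active means growth inhibition above about 50% at one test dose, limit read from the data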;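 further: growth measured after 20 h incubation at 37 °C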
Lung fibro prol: antiproliferative effect on LL 47 fibroblasts – human, LL 47 cells, CellTiter-Glo luminescence, primary screen; LL 47 human lung fibroblast viability, ATP luminescence; hits give low values; viability, % at 10 µM; 85,000 tested, 1.1% active; AID 719, 2007;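 active means viability at or below 50% in the single dose screen; inactive means viability above 50%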;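 further: compound exposure lasted 72 h before the ATP readout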
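Assay system: human lung fibroblast line LL 47, low passage. Input: 1,150 fibroblasts seeded per well. Times: overnight cell rest, 72 h compound treatment at 37 °C. Evaluation: % viability of median cell-only signal. Technique: luminescent ATP detection, CellTiter-Glo. Control set: cell-only wells, no compound.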
Jurkat tox 60K: cytotoxicity toward Jurkat T cells, primary screen, cytotoxicity control, cell-based, Jurkat E6.1, 60K MLSMR library | Jurkat E6.1 viability, ATP luminescence, 48 h | inhibition, % at 4 µM | 56,000 tested, 1.2% active;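 active means inhibition above the mean inhibition of all tested compounds plus 3 SD, cut at about 28% in these data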
Hits are given with their value; - = inactive; . = no result given.

SMILES	H69AR growth 86K	HUVEC prolif 384	Ecoli tolC	E coli WT exp	Lung fibro prol	Jurkat tox 60K
N=c1n(CCN2CCOCC2)c2ccccc2n1CC(=O)c1ccc(Cl)c(Cl)c1	0.9	-	80	-	-	-
Cc1cccc(-n2c(N)c(C(=O)NCCN3CCOCC3)c3nc4ccccc4nc32)c1	32.4	-	-	-	-	-
COC(=O)C1=C(C)N(C)C(C)=C(C(=O)OC)C1c1ccncc1	-	-	-	-	-	-
CCc1ccc(NCc2cc3c(C)nn(-c4ccccc4)c3[nH]c2=O)cc1	-	-	.	-	-	.
CCOC(=O)C1CCN(C(=O)Cn2cc(C(=O)C3CC3)c3ccccc32)CC1	40	-	-	-	-	-
CCOc1ccc2nc(-c3ccccc3)[nH]c2c1	24	-	-	-	-	76
O=S(=O)(NCCSc1nnc(-c2ccco2)n1-c1ccccc1)c1ccccc1	-	-	-	-	-	-
Cc1noc(C)c1CSCC(=O)N1CCN(c2ccc([N+](=O)[O-])cc2)CC1	-	-	.	-	-	.
COc1ccc(/C=N/n2c(SC)nnc2-c2ccccc2)c(OC)c1OC	30	-	-	-	-	68
O=C1CC(Sc2nnc(-c3ccccc3O)o2)C(=O)N1c1ccccc1 (stereo not drawn)	1.7	-	-	-	2.4	-
Cc1noc2nc(-c3cccs3)cc(-c3nnc4n3CCCCC4)c12	-	-	-	.	.	-
CCOC(=O)/C(=N/Nc1ccc(Cl)cc1)S(=O)(=O)c1ccccc1	-	-	.	-	-	.
O=C(Nc1ccc(N2CCOCC2)cc1)C1CCCN(S(=O)(=O)c2cccc(C(F)(F)F)c2)C1 (stereo not drawn)	-	-	-	-	-	-
S=c1[nH]ncn1/N=C/c1cccc(Oc2ccccc2)c1	1.7	-	.	-	-	.
Cc1ccc2nsnc2c1S(=O)(=O)NCCc1c(C)[nH]c2ccc(F)cc12	-	-	.	-	-	.
O=C(Nc1ccc(Cl)cc1C(=O)NCCN1CCOCC1)c1ccc(Cl)cc1Cl	38	-	.	-	-	.
COc1ccccc1NC(=O)c1ccc(N)cc1	-	-	-	-	-	.
O=[N+]([O-])c1cccc(Cl)c1NCCNS(=O)(=O)c1ccccc1	.	.	.	-	.	.
CC1=C(C)CS(=O)N(S(=O)(=O)c2ccccc2)C1 (stereo not drawn)	1.8	-	.	-	40	.
Cc1nn(-c2ccccc2)c(C)c1C(=O)Nc1nnc(-c2ccco2)o1	-	-	65	-	-	33
Cc1cc(C)c2c(=O)n(CC(=O)NCCCN3CCN(c4ccccc4F)CC3)sc2n1	0.4	-	-	-	28	-
CCCCNC(=O)c1cc2c(-c3ccc(Cl)cc3)nn(C)c2s1	36.4	-	-	-	-	-
COC(=O)c1cccc(N(C(=O)c2cnccn2)C(C(=O)NC2CCCCC2)c2cn(C)nc2C)c1 (stereo not drawn)	.	.	.	-	.	.
CN(c1cccc(NC(=O)Nc2cccc(Cl)c2)c1)S(C)(=O)=O	-	-	61	-	-	-
CC(C(=O)Nc1ccccc1-c1ccccc1)N1CCCCC1 (stereo not drawn)	2.6	-	.	-	-	.
SMILES	H69AR growth 86K	HUVEC prolif 384	Ecoli tolC	E coli WT exp	Lung fibro prol	Jurkat tox 60K
CCOC(=O)N1CCC(NC(=O)c2ccc3c(c2)sc2nc(-c4cccc(OC)c4)cn23)CC1	-	-	-	-	-	35
O=C(Nc1ccccc1N1CCOCC1)c1cc(-c2ccco2)nc2ccccc12	5.8	-	.	-	-	.
CCCCCNC(CC(=O)Nc1ccc(OC)cc1)C(=O)O (stereo not drawn)	-	-	-	.	-	-
CCc1ccc(-n2nc3ccc(NC(=O)c4ccc5c(c4)OCO5)cc3n2)cc1	20.1	-	.	-	-	.
COc1ccccc1CC(=O)Nc1ccc(-c2noc(COc3cccc(C)c3C)n2)cc1	38	-	.	-	-	.
c1ccc2[nH]c(CN3CCN(c4ncnc5c4oc4ccccc45)CC3)nc2c1	7.1	-	-	-	-	-
CCOc1ccc(C(=O)Nc2cc(C)c3c(=O)oc4ccccc4c3n2)cc1	18.9	26.4	-	-	-	-
COc1ccc(C(=O)NCCn2ccc3ccccc32)c(OC)c1	-	-	-	.	-	-
Cc1sc2ncnc(Sc3nnnn3-c3ccc(Cl)cc3)c2c1C	1.4	9.9	-	-	-	-
Cc1ccc(CN(C(=O)c2csnn2)C(C(=O)NC2CCCC2)c2ccc(C)o2)cc1 (stereo not drawn)	-	-	.	.	-	.
CC(C)OP(=O)(OC(C)C)C1(O)C(=O)Nc2ccccc21 (stereo not drawn)	.	.	.	-	.	.
Cc1ccc(S(=O)(=O)/N=C2\C(=O)c3ccccc3C([O-])=C2n2cc[n+](CCC(C)C)c2)cc1	-	4.4	.	-	44	.
Oc1ccc(CN2CCCc3ccccc32)c2cccnc12	33.7	-	-	-	-	-
Clc1ccc2nc(CN3CCCc4ccccc43)cn2c1	-	-	61	-	-	-
CC(=O)Nc1ccc(N=Cc2ccc[nH]2)cc1	.	.	-	-	.	-
CCC(C)Sc1nnc(CSc2nc3nc(C)cc(C)n3n2)o1 (stereo not drawn)	.	.	.	-	.	.
COc1ccc(-c2[nH]c(-c3ccccc3)nc2SCC(=O)NCc2ccco2)cc1OC	-	-	.	-	-	.
Cc1cccc(N2C(=O)CSC2c2cccnc2)c1 (stereo not drawn)	-	-	.	-	-	.
CCOC(=O)c1sc(NC(=O)CSc2n[nH]c(-c3ccncc3)n2)c(C#N)c1C	19	-	.	-	-	.
O=c1o[nH]c(-c2ccccc2)c1C1=NCCCCC1	-	-	-	-	-	-
CC(C)Cn1cc(C(=O)N2CCN(c3ccccn3)CC2)c2c3ccccc3n(C)c2c1=O	38	-	-	-	-	-
CCOc1ccc(C(O)C(CN2CCOCC2)c2ccccc2)cc1 (stereo not drawn)	-	-	.	-	-	.
CC(C)C(=O)NS(=O)(=O)c1ccc(N)cc1	-	-	.	-	-	.
COc1cc2c(cc1NC(=O)CCCN1C(=O)CCC1=O)oc1ccccc12	-	-	-	-	-	-
O=C1c2cccc3c(N4CCCCC4)ccc(c23)C(=O)N1c1ccccn1	.	.	-	-	.	-
SMILES	H69AR growth 86K	HUVEC prolif 384	Ecoli tolC	E coli WT exp	Lung fibro prol	Jurkat tox 60K
CC(=O)Oc1c(C)cc(O)c2ccccc12	0.5	-	-	-	-	-
Cc1cccnc1NC(=O)c1c(O)c2ccccc2n(C)c1=O	5.4	-	-	-	-	-
CCOC(=O)C1CCN(C(=O)COc2ccc(S(=O)(=O)NC(C)(C)C)cc2)CC1	-	-	-	-	-	-
O=C(c1ccccc1)N1CCN(C(=O)c2cc3ccccc3o2)CC1	-	-	.	-	-	.
O=C(NNc1cccc(Cl)n1)Nc1ccccc1Cl	.	.	.	-	.	.
Cc1ccccc1-c1noc(-c2ccc(O)cc2)n1	15.2	-	-	-	-	-
Cc1cc(C(=O)CSc2nnc(-c3ccccc3)n2Cc2ccc3c(c2)OCO3)c(C)n1C	-	-	-	-	-	-
